Test results published in ChEMBL document CHEMBL1148438, “Discovery of a new family of inhibitors of human cytomegalovirus (HCMV) based upon lipophilic alkyl furano pyrimidine dideoxy nucleosides: action via a novel non-nucleosidic mechanism” (J Med Chem, 2004).

Assays:
HEL [1] = test: Effective concentration required to inhibit HCMV AD169 strain-induced cytopathicity in human embryonic lung (HEL) fibroblast cell cultures at day 7 of postinfection; format: functional, cell-based; conditions: 168 h
Outline: (§1)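 Confluent HEL fibroblast monolayers were infected with 100 PFU of HCMV per well and adsorbed for 1-2 h. Residual virus was removed, and cells were kept in MEM with 2% inactivated FCS, 1% L-glutamine and 0.3% sodium bicarbonate plus varying compound concentrations. Cytopathicity was scored at day 7, and EC50 was the concentration reducing virus-induced CPE by 50% versus untreated control.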

HEL [2] = test: Effective concentration required to inhibit HCMV Davis strain-induced cytopathicity in human embryonic lung (HEL) fibroblast cell cultures at day 7 of postinfection; format: functional, cell-based; conditions: 168 h; outline: as §1
HEL [3] = test: Cytostatic concentration required to inhibit HEL cell proliferation measured at day 4; format: functional; conditions: Homo sapiens, 96 h
Outline: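 Growing, subconfluent HEL cells were exposed to different compound concentrations, then trypsinized and counted with a Coulter counter. The 50% value was the concentration reducing cell number by 50% relative to untreated cells.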

HEL [4] = test: Minimal cytotoxic concentration required to cause a microscopically visible alteration of HEL cell morphology as measured at day 7 postinfection; format: functional; conditions: Homo sapiens, 168 h
Outline: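 MCC was assessed within the antiviral assay on confluent HEL monolayers exposed to varying compound concentrations. It was taken at day 7 as the lowest concentration giving microscopically visible cytotoxicity (altered morphology).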

CCCCCCCCCCc1cc2cn(C3CCC(CO)O3)c(=O)nc2o1 (stereo not drawn) was tested. Which EC50 (HEL [1]) did it give?
Its EC50 is 2.6 µM.

And the EC50 (HEL [2])?
The EC50 was 3.2 µM.

What about the CC50 (HEL [3]) of the same molecule?
Its CC50 is greater than 200 µM.

What about the MCC (HEL [4]) of the same molecule?
The MCC was greater than 20 µM.

What does the source list for CCCCCCCCc1cc2cn(C3CCC(CO)O3)c(=O)nc2o1 (stereo not drawn)?
EC50 (HEL [1]): 2.5 µM; EC50 (HEL [2]): 3 µM; CC50 (HEL [3]): 112 µM; MCC (HEL [4]): 20 µM

CCCCCCCCCCCCCCc1cc2cn(C3CCC(CO)O3)c(=O)nc2o1 (stereo not drawn) was tested. Which EC50 (HEL [1]) did it give?
The EC50 was 25 µM.

What about the EC50 (HEL [2]) of the same molecule?
Its EC50 is 40 µM.

And the CC50 (HEL [3])?
Its CC50 is greater than 200 µM.

What about the MCC (HEL [4]) of the same molecule?
Its MCC is 200 µM.

Which results are given for CCCCCCc1cc2cn(C3CCC(CO)O3)c(=O)nc2o1 (stereo not drawn)?
EC50 (HEL [1]): 32 µM; EC50 (HEL [2]): > 50 µM; CC50 (HEL [3]): 143 µM; MCC (HEL [4]): 200 µM

How did the EC50 (HEL [1]) turn out when Nc1nc2c(ncn2COC(CO)CO)c(=O)[nH]1 [GANCICLOVIR] was run?
The EC50 was 2.7 µM.

What about the EC50 (HEL [2]) of the same molecule?
The EC50 was 3.9 µM.

What about the CC50 (HEL [3]) of the same molecule?
The CC50 was greater than 150 µM.

What about the MCC (HEL [4]) of the same molecule?
Its MCC is greater than 150 µM.

Nc1ccn(C[C@@H](CO)OCP(=O)(O)O)c(=O)n1 [CIDOFOVIR] was tested. Which CC50 (HEL [3]) did it give?
Its CC50 is 158 µM.

And the MCC (HEL [4])?
The MCC was greater than 150 µM.

With CCCCCCCCCc1cc2cn(C3CCC(CO)O3)c(=O)nc2o1 (stereo not drawn) as the molecule, how does the EC50 (HEL [1]) read?
The EC50 was 1.2 µM.

And the EC50 (HEL [2])?
Its EC50 is 1.3 µM.

And the CC50 (HEL [3])?
The CC50 was greater than 200 µM.

What about the MCC (HEL [4]) of the same molecule?
Its MCC is 58 µM.

Which results are given for O=C(O)P(=O)(O)O [FOSCARNET]?
EC50 (HEL [1]): 53 µM; EC50 (HEL [2]): 62 µM; CC50 (HEL [3]): 500 µM; MCC (HEL [4]): > 400 µM

CCCCCCCCCCCc1cc2cn(C3CCC(CO)O3)c(=O)nc2o1 (stereo not drawn) was tested. Which EC50 (HEL [1]) did it give?
Its EC50 is 1.4 µM.

What about the EC50 (HEL [2]) of the same molecule?
The EC50 was 1.2 µM.

What about the CC50 (HEL [3]) of the same molecule?
Its CC50 is greater than 200 µM.

And the MCC (HEL [4])?
The MCC was 50 µM.

What does the source list for CCCCCCCCCCCCc1cc2cn(C3CCC(CO)O3)c(=O)nc2o1 (stereo not drawn)?
EC50 (HEL [1]): 3.7 µM; EC50 (HEL [2]): 5 µM; CC50 (HEL [3]): > 200 µM; MCC (HEL [4]): 200 µM
